Measured values taken from ChEMBL document CHEMBL1148130, “Derrisin, a new rotenoid from Derris malaccensis plain and anti-Helicobacter pylori activity of its related constituents” (2002).
≈ marks a conversion by molar mass, not a printed value. Calls of active or inactive are those of the source. The calls are words filed in the database; no cut-off is given here.

How the values were obtained:
Bacillus subtilis = assay: Antibacterial activity against Bacillus subtilis ATCC 6633 at 625 ug/mL after 24 hrs by conventional well agar method; assay type: functional, organism-based
Escherichia coli = assay: Antibacterial activity against Escherichia coli ATCC 10536 at 625 ug/mL after 24 hrs by conventional well agar method; assay type: functional, organism-based
Pseudomonas aeruginosa = assay: Antibacterial activity against Pseudomonas aeruginosa ATCC 9027 at 625 ug/mL after 24 hrs by conventional well agar method; assay type: functional, organism-based
Micrococcus luteus = assay: Antibacterial activity against Micrococcus luteus ATCC 9341 at 625 ug/mL after 24 hrs by conventional well agar method; assay type: functional, organism-based
Helicobacter pylori = assay: Antibacterial activity against Helicobacter pylori 31A after 48 hrs by serial doubling dilution method; assay type: functional
How it was run: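 H. pylori strain 31 A (stomach ulcer isolate) in brain-heart infusion broth with 10% fetal bovine serum, grown in test tubes under 10% CO2, 5% O2 and 85% N2 at 37 °C. Serial doubling dilutions made in 10% aqueous DMSO and added as 10% of the medium, with 5% culture inoculum. Incubated 37 °C for 48 h. MIC taken as the lowest concentration with no visible growth.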

Candida albicans = assay: Antifungal activity against Candida albicans ATCC 10231 at 625 ug/mL after 24 hrs by conventional well agar method; assay type: functional, organism-based
Bacteroides fragilis = assay: Antibacterial activity against Bacteroides fragilis ATCC 25285 at 625 ug/mL after 24 hrs by conventional well agar method; assay type: functional, organism-based

Compound | Activity (Bacillus subtilis) | Activity (Escherichia coli) | Activity (Pseudomonas aeruginosa) | Activity (Micrococcus luteus) | MIC (Helicobacter pylori) [µg/mL] | Activity (Candida albicans) | Activity (Bacteroides fragilis)
COc1cc2c(cc1OC)Oc1c(oc3c4c(ccc3c1=O)OC(C)(C)C=C4)CO2 | inactive | inactive | inactive | inactive | 4 (≈ 9.79 µM) | inactive | inactive
COc1cc2c(cc1OC)[C@]1(O)C(=O)c3ccc4c(c3O[C@@H]1CO2)[C@H](O)[C@@H](O)C(C)(C)O4 | inactive | inactive | inactive | inactive | > 88 | inactive | inactive
CC[C@H]1OC(=O)[C@H](C)[C@@H](O[C@H]2C[C@@](C)(OC)[C@@H](O)[C@H](C)O2)[C@H](C)[C@@H](O[C@@H]2O[C@H](C)C[C@H](N(C)C)[C@H]2O)[C@](C)(OC)C[C@@H](C)C(=O)[C@H](C)[C@@H](O)[C@]1(C)O [CLARITHROMYCIN] | inactive | inactive | inactive | inactive | 0.05 (≈ 0.0668 µM) | inactive | inactive
COc1cc2c(cc1OC)[C@@H]1C(=O)c3ccc4c(c3O[C@@H]1CO2)C=CC(C)(C)O4 [DEGUELIN] | inactive | inactive | inactive | inactive | 0.6 (≈ 1.52 µM) | inactive | inactive
COc1cc2c(cc1OC)-c1c(oc3c4c(ccc3c1=O)OC(C)(C)C=C4)CO2 [DEHYDRODEGUELIN] | inactive | inactive | inactive | inactive | 4 (≈ 10.2 µM) | inactive | inactive
C=C(C)[C@H]1Cc2c(ccc3c(=O)c4c(oc23)COc2cc(OC)c(OC)cc2-4)O1 [DEHYDROROTENONE] | inactive | inactive | inactive | inactive | 9.8 (≈ 25 µM) | inactive | inactive
COc1cc2c(cc1OC)[C@@H]1C(=O)c3ccc4c(c3O[C@@H]1CO2)[C@H](O)[C@@H](O)C(C)(C)O4 [DERRISIN] | inactive | inactive | inactive | inactive | 85 (≈ 198 µM) | inactive | inactive
COc1cc2c(cc1OC)[C@@H]1C(=O)c3ccc4occc4c3O[C@@H]1CO2 [ELLIPTONE] | inactive | inactive | inactive | inactive | 3 (≈ 8.51 µM) | inactive | inactive
C=C(C)[C@H]1Cc2c(ccc3c2O[C@@H]2COc4cc(OC)c(OC)cc4[C@]2(O)C3=O)O1 [ROTENOLONE] | inactive | inactive | inactive | inactive | 1.3 (≈ 3.17 µM) | inactive | inactive
C=C(C)[C@H]1Cc2c(ccc3c2O[C@@H]2COc4cc(OC)c(OC)cc4[C@@H]2C3=O)O1 [ROTENONE] | inactive | inactive | inactive | inactive | 1.3 (≈ 3.3 µM) | inactive | inactive
COc1cc2c(cc1OC)[C@]1(O)C(=O)c3ccc4c(c3O[C@@H]1CO2)C=CC(C)(C)O4 [TEPHROSIN] | inactive | inactive | inactive | inactive | 0.3 (≈ 0.731 µM) | inactive | inactive
COc1cc2c(cc1OC)[C@@H]1C(=O)c3c(O)cc4c(c3O[C@@H]1CO2)C=CC(C)(C)O4 [TOXICAROL] | inactive | inactive | inactive | inactive | 0.3 (≈ 0.731 µM) | inactive | inactive
